Source: ChEMBL document CHEMBL4033712, “Synthesis and biological evaluation of new C-12(α/β)-(N-) sulfamoyl-phenylamino-14-deoxy-andrographolide derivatives as potent anti-cancer agents” (Bioorg Med Chem Lett, 2017)

What was measured:
Assay type in all cases: functional
BT-549 = experiment: Anticancer activity against human BT549 cells assessed as cell growth at 10 uM after 48 hrs by sulforhodamine B assay relative to control; conditions: BT-549, 48 h, read-out: Activity
Procedure, shortened: (§1)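 Single-dose NCI-60 panel screen: compound added at 10 µM and the culture incubated 48 h. The end point was read by protein staining with sulforhodamine B. The value is percent growth of treated cells relative to untreated control cells, reported as a mean graph across the panel.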

NCI-H322M = experiment: Anticancer activity against human NCI-H322M cells assessed as cell growth at 10 uM after 48 hrs by sulforhodamine B assay relative to control; conditions: read-out: Activity; procedure, shortened: as §1
OVCAR-4 = experiment: Anticancer activity against human OVCAR4 cells assessed as cell growth at 10 uM after 48 hrs by sulforhodamine B assay relative to control; conditions: OVCAR-4, 48 h, read-out: Activity; procedure, shortened: as §1
SNB-75 = experiment: Anticancer activity against human SNB75 cells assessed as cell growth at 10 uM after 48 hrs by sulforhodamine B assay relative to control; conditions: SNB-75, 48 h, read-out: Activity
Procedure, shortened: (§2)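 NCI-60 single-dose screen: compound added at 10 µM, cultures incubated 48 h. End point by sulforhodamine B protein-binding dye. Value reported as percent growth of treated cells relative to untreated control cells.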

SF-295 = experiment: Anticancer activity against human SF295 cells assessed as cell growth at 10 uM after 48 hrs by sulforhodamine B assay relative to control; conditions: SF-295, 48 h, read-out: Activity; procedure, shortened: as §1
K562 = experiment: Anticancer activity against human K562 cells assessed as cell growth at 10 uM after 48 hrs by sulforhodamine B assay relative to control; conditions: K562, 48 h, read-out: Activity; procedure, shortened: as §1
CCRF-CEM = experiment: Anticancer activity against human CCRF-CEM cells assessed as cell growth at 10 uM after 48 hrs by sulforhodamine B assay relative to control; conditions: read-out: Activity; procedure, shortened: as §1
A549 = experiment: Anticancer activity against human A549/ATCC cells assessed as cell growth at 10 uM after 48 hrs by sulforhodamine B assay relative to control; conditions: A549, 48 h, read-out: Activity; procedure, shortened: as §1
SK-MEL-2 = experiment: Anticancer activity against human SK-MEL-2 cells assessed as cell growth at 10 uM after 48 hrs by sulforhodamine B assay relative to control; conditions: SK-MEL-2, 48 h, read-out: Activity; procedure, shortened: as §1
SW-620 = experiment: Anticancer activity against human SW620 cells assessed as cell growth at 10 uM after 48 hrs by sulforhodamine B assay relative to control; conditions: SW-620, 48 h, read-out: Activity; procedure, shortened: as §2
U-251 = experiment: Anticancer activity against human U251 cells assessed as cell growth at 10 uM after 48 hrs by sulforhodamine B assay relative to control; conditions: U-251, 48 h, read-out: Activity; procedure, shortened: as §2
UO-31 = experiment: Anticancer activity against human UO31 cells assessed as cell growth at 10 uM after 48 hrs by sulforhodamine B assay relative to control; conditions: UO-31, 48 h, read-out: Activity; procedure, shortened: as §2
MOLT-4 = experiment: Anticancer activity against human MOLT4 cells assessed as cell growth at 10 uM after 48 hrs by sulforhodamine B assay relative to control; conditions: MOLT-4, 48 h, read-out: Activity; procedure, shortened: as §1
786-0 = experiment: Anticancer activity against human 786-0 cells assessed as cell growth at 10 uM after 48 hrs by sulforhodamine B assay relative to control; conditions: 786-0, 48 h, read-out: Activity; procedure, shortened: as §1
SF-268 = experiment: Anticancer activity against human SF268 cells assessed as cell growth at 10 uM after 48 hrs by sulforhodamine B assay relative to control; conditions: SF-268, 48 h, read-out: Activity; procedure, shortened: as §1
EKVX = experiment: Anticancer activity against human EKVX cells assessed as cell growth at 10 uM after 48 hrs by sulforhodamine B assay relative to control; conditions: read-out: Activity; procedure, shortened: as §1
NCI-H23 = experiment: Anticancer activity against human NCI-H23 cells assessed as cell growth at 10 uM after 48 hrs by sulforhodamine B assay relative to control; conditions: NCI-H23, 48 h, read-out: Activity; procedure, shortened: as §1
CAKI-1 = experiment: Anticancer activity against human Caki1 cells assessed as cell growth at 10 uM after 48 hrs by sulforhodamine B assay relative to control; conditions: CAKI-1, 48 h, read-out: Activity; procedure, shortened: as §1
OVCAR-5 = experiment: Anticancer activity against human OVCAR5 cells assessed as cell growth at 10 uM after 48 hrs by sulforhodamine B assay relative to control; conditions: OVCAR-5, 48 h, read-out: Activity; procedure, shortened: as §1
SR = experiment: Anticancer activity against human SR cells assessed as cell growth at 10 uM after 48 hrs by sulforhodamine B assay relative to control; conditions: read-out: Activity; procedure, shortened: as §2
Hs-578T = experiment: Anticancer activity against human Hs 578T cells assessed as cell growth at 10 uM after 48 hrs by sulforhodamine B assay relative to control; conditions: read-out: Activity; procedure, shortened: as §1
SK-OV-3 = experiment: Anticancer activity against human SKOV3 cells assessed as cell growth at 10 uM after 48 hrs by sulforhodamine B assay relative to control; conditions: SK-OV-3, 48 h, read-out: Activity; procedure, shortened: as §1
MDA-MB-231 = experiment: Anticancer activity against human MDA-MB-231 cells assessed as cell growth at 10 uM after 48 hrs by sulforhodamine B assay relative to control; conditions: MDA-MB-231, 48 h, read-out: Activity; procedure, shortened: as §1
SN12C = experiment: Anticancer activity against human SN12C cells assessed as cell growth at 10 uM after 48 hrs by sulforhodamine B assay relative to control; conditions: read-out: Activity; procedure, shortened: as §1
HCC 2998 = experiment: Anticancer activity against human HCC2998 cells assessed as cell growth at 10 uM after 48 hrs by sulforhodamine B assay relative to control; conditions: HCC 2998, 48 h, read-out: Activity; procedure, shortened: as §1
MDA-MB-468 = experiment: Anticancer activity against human MDA-MB-468 cells assessed as cell growth at 10 uM after 48 hrs by sulforhodamine B assay relative to control; conditions: MDA-MB-468, 48 h, read-out: Activity; procedure, shortened: as §1
PC-3 = experiment: Anticancer activity against human PC3 cells assessed as cell growth at 10 uM after 48 hrs by sulforhodamine B assay relative to control; conditions: PC-3, 48 h, read-out: Activity; procedure, shortened: as §1
LOX IMVI = experiment: Anticancer activity against human LOXIMVI cells assessed as cell growth at 10 uM after 48 hrs by sulforhodamine B assay relative to control; conditions: read-out: Activity; procedure, shortened: as §1
KM12 = experiment: Anticancer activity against human KM12 cells assessed as cell growth at 10 uM after 48 hrs by sulforhodamine B assay relative to control; conditions: KM12, 48 h, read-out: Activity; procedure, shortened: as §1
HCT-15 = experiment: Anticancer activity against human HCT15 cells assessed as cell growth at 10 uM after 48 hrs by sulforhodamine B assay relative to control; conditions: HCT-15, 48 h, read-out: Activity; procedure, shortened: as §1
SK-MEL-28 = experiment: Anticancer activity against human SK-MEL-28 cells assessed as cell growth at 10 uM after 48 hrs by sulforhodamine B assay relative to control; conditions: SK-MEL-28, 48 h, read-out: Activity; procedure, shortened: as §1
MCF7 = experiment: Anticancer activity against human MCF7 cells assessed as cell growth at 10 uM after 48 hrs by sulforhodamine B assay relative to control; conditions: MCF7, 48 h, read-out: Activity; procedure, shortened: as §1

For `C=C1CC[C@@H]2[C@](C)(COC(C)=O)[C@H](OC(C)=O)CC[C@@]2(C)[C@H]1CC(Nc1ccc(S(=O)(=O)Nc2nc(C)cc(C)n2)cc1)C1=CCOC1=O` (stereo partly specified), the growth at 10 µM (BT-549) was 71.9%, the growth at 10 µM (NCI-H322M) was 97.2% and the growth at 10 µM (OVCAR-4) was 65%. The growth at 10 µM (SNB-75) was 44.6%, the growth at 10 µM (SF-295) was 97% and the growth at 10 µM (K562) was 19.1%. For the same compound, the growth at 10 µM (CCRF-CEM) was 2.96%, the growth at 10 µM (A549) was 65.3% and the growth at 10 µM (SK-MEL-2) was 88.5%. For the same compound, the growth at 10 µM (SW-620) was 40%, the growth at 10 µM (U-251) was 48.2% and the growth at 10 µM (UO-31) was 71.2%. The growth at 10 µM (MOLT-4) was 24.6%, the growth at 10 µM (786-0) was 103% and the growth at 10 µM (SF-268) was 93.3%. The growth at 10 µM (EKVX) was 74.5%, the growth at 10 µM (NCI-H23) was 84.3% and the growth at 10 µM (CAKI-1) was 74%. The growth at 10 µM (OVCAR-5) was 103%, the growth at 10 µM (SR) was 22.2% and the growth at 10 µM (Hs-578T) was 99.8%. It also gave a growth at 10 µM (SK-OV-3) of 112%, a growth at 10 µM (MDA-MB-231) of 107% and a growth at 10 µM (SN12C) of 38.2%. For the same compound, the growth at 10 µM (HCC 2998) was 100%, the growth at 10 µM (MDA-MB-468) was 41% and the growth at 10 µM (PC-3) was 65.2%. The growth at 10 µM (LOX IMVI) was -60.6%, the growth at 10 µM (KM12) was 64.7% and the growth at 10 µM (HCT-15) was 49.2%. For the same compound, the growth at 10 µM (SK-MEL-28) was 83.5% and the growth at 10 µM (MCF7) was 40.3%.

In the case of `C=C1CC[C@@H]2[C@](C)(COC(C)=O)[C@H](OC(C)=O)CC[C@@]2(C)[C@H]1CC(Nc1ccc(S(=O)(=O)Nc2cc(C)on2)cc1)C1=CCOC1=O` (stereo partly specified), the growth at 10 µM (BT-549) is reported as 27.2%, the growth at 10 µM (NCI-H322M) is reported as 80.4% and the growth at 10 µM (OVCAR-4) is reported as 68.2%. For the same compound, the growth at 10 µM (SNB-75) was 59.4%, the growth at 10 µM (SF-295) was 100% and the growth at 10 µM (K562) was 9.67%. The growth at 10 µM (CCRF-CEM) was -19.1%, the growth at 10 µM (A549) was 72.2% and the growth at 10 µM (SK-MEL-2) was 63%. For the same compound, the growth at 10 µM (SW-620) was 14.7%, the growth at 10 µM (U-251) was 30% and the growth at 10 µM (UO-31) was 56.9%. It also gave a growth at 10 µM (MOLT-4) of -7.86%, a growth at 10 µM (786-0) of 89.8% and a growth at 10 µM (SF-268) of 67.3%. For the same compound, the growth at 10 µM (EKVX) was 82%, the growth at 10 µM (NCI-H23) was 71% and the growth at 10 µM (CAKI-1) was 44%. The growth at 10 µM (OVCAR-5) was 52.2%, the growth at 10 µM (SR) was 1.4% and the growth at 10 µM (Hs-578T) was 89.5%. For the same compound, the growth at 10 µM (SK-OV-3) was 109%, the growth at 10 µM (MDA-MB-231) was 61.1% and the growth at 10 µM (SN12C) was 31.8%. The growth at 10 µM (HCC 2998) was 68.3%, the growth at 10 µM (MDA-MB-468) was 3.23% and the growth at 10 µM (PC-3) was 70.8%. It also gave a growth at 10 µM (LOX IMVI) of -72.7%, a growth at 10 µM (KM12) of 30.5% and a growth at 10 µM (HCT-15) of 0.18%. It also gave a growth at 10 µM (SK-MEL-28) of 38.1% and a growth at 10 µM (MCF7) of 12.2%.

`C=C1CC[C@@H]2[C@](C)(COC(C)=O)[C@H](OC(C)=O)CC[C@@]2(C)[C@H]1CC(Nc1ccc(S(=O)(=O)Nc2ccc(Cl)nn2)cc1)C1=CCOC1=O` (stereo partly specified) showed a growth at 10 µM (BT-549) of -9.45%, a growth at 10 µM (NCI-H322M) of 57% and a growth at 10 µM (OVCAR-4) of 30.9%. For the same compound, the growth at 10 µM (SNB-75) was 25.2%, the growth at 10 µM (SF-295) was 92.8% and the growth at 10 µM (K562) was 6.81%. For the same compound, the growth at 10 µM (CCRF-CEM) was -10.3%, the growth at 10 µM (A549) was 61.6% and the growth at 10 µM (SK-MEL-2) was 58.3%. The growth at 10 µM (SW-620) was -37.7%, the growth at 10 µM (U-251) was -41.2% and the growth at 10 µM (UO-31) was 18.4%. The growth at 10 µM (MOLT-4) was 0.4%, the growth at 10 µM (786-0) was 58.8% and the growth at 10 µM (SF-268) was 43.3%. It also gave a growth at 10 µM (EKVX) of 87.3%, a growth at 10 µM (NCI-H23) of 58.2% and a growth at 10 µM (CAKI-1) of 31.8%. The growth at 10 µM (OVCAR-5) was 44.6%, the growth at 10 µM (SR) was -5.26% and the growth at 10 µM (Hs-578T) was 75.6%. For the same compound, the growth at 10 µM (SK-OV-3) was 86.1%, the growth at 10 µM (MDA-MB-231) was 23.8% and the growth at 10 µM (SN12C) was -27.6%. It also gave a growth at 10 µM (HCC 2998) of 88.5%, a growth at 10 µM (MDA-MB-468) of -32.3% and a growth at 10 µM (PC-3) of 38.4%. The growth at 10 µM (LOX IMVI) was -84.6%, the growth at 10 µM (KM12) was 27% and the growth at 10 µM (HCT-15) was -18.4%. It also gave a growth at 10 µM (SK-MEL-28) of 6.66% and a growth at 10 µM (MCF7) of 16.8%.
